# Experimental data from different studies.
# Protocols differ between the studies behind these lines. pKi: −log10 of the molar value.
# OPRK1: Kappa-type opioid receptor (OPRK1, Homo sapiens, UniProt P41145)
# PPO3: PPO3 (Agaricus bisporus, UniProt C7FF04)
# HRH4: Histamine H4 receptor (HRH4, Homo sapiens, UniProt Q9H3N8)
# HTR2A: 5-hydroxytryptamine receptor 2A (HTR2A, Homo sapiens, UniProt P28223)
# SIGMAR1: Sigma non-opioid intracellular receptor 1 (SIGMAR1, Homo sapiens, UniProt Q99720)
SMILES,target,observed,mode,method,notes,pKi
O[C@@H]1[C@H](O)[C@@H]2C[C@@H]2[C@H]1n1cnc2c(NCc3cccc(Cl)c3)nc(C#Cc3ccc(F)c(F)c3)nc21,OPRK1,cell-free assay,,,,< 5.00
CC(=O)Nc1ccc(N=Nc2c(N)nc(N)nc2N)cc1,PPO3,enzyme activity,inhibitor,,,5.30
Cc1ccc(C(C)C)cc1NC(=O)COC(=O)/C=C/c1ccccc1,PPO3,enzyme activity,inhibitor,,,6.08
O=C1NC(c2ccccc2)(c2ccccc2)C(=O)N1CCCN1CCCCC1,HRH4,ligand displacement,,radioligand,cell membranes,< 5.00
Cc1nc2n(c(=O)c1CCNCCc1c[nH]c3cc(F)ccc13)CCCC2,HTR2A,ligand displacement,,radioligand,cell membranes,5.71
CCCn1nc(C(=O)N2CCCCC2)c2c1CCC(NCCc1ccncc1)C2 (stereo not drawn),SIGMAR1,ligand displacement,,radioligand,,< 5.00
O=C(c1cccc(/N=N/c2cccc(OCCCN3CCCCC3)c2)c1)N1CCCC1,HRH4,ligand displacement,,radioligand,,< 5.00
CCOC(=O)[C@](CC)(CCCS(=O)(=O)CCOCCOCCNC(=O)OC(C)(C)C)NC(=O)c1ccc(C2CC2)c(Cc2ccc(F)cc2)n1,"Cannabinoid receptor 1 (CNR1, Homo sapiens, UniProt P21554)",ligand displacement,,radioligand,cell membranes,6.72
C[C@@H]1Cc2ccccc2N1C(=O)NCCCCN(C)[C@@H]1Cc2cccc3[nH]c(=O)n(c23)C1,HTR2A,ligand displacement,,radioligand,,5.57
CCCCN1CCC(COC(=O)c2ccc(N)c(OCF)c2)CC1,HRH4,cell-free assay,,radioligand,,< 5.00
CCCn1nc(C(=O)N2CCCCC2)c2c1CCC(N(C)Cc1ccc(F)cc1)C2 (stereo not drawn),SIGMAR1,ligand displacement,,radioligand,,< 5.00
Cc1nc[nH]c(=O)c1CCN1CCC(c2noc3cc(F)ccc23)CC1,HTR2A,ligand displacement,,radioligand,cell membranes,8.73
CNC(=O)[C@@]12C[C@@H]1[C@@H](n1cnc3c(NC4CC4c4ccccc4)nc(C#Cc4ccccc4)nc31)[C@H](O)[C@@H]2O (mixture of isomers),OPRK1,cell-free assay,,,,< 5.00
Nc1nc(N)c(N=Nc2ccc([N+](=O)[O-])cc2)c(N)n1,PPO3,enzyme activity,inhibitor,,,5.34
COc1cc2c(cc1OC)CN(CCCCn1ccc3c(OC)cccc31)C2,SIGMAR1,ligand displacement,,radioligand,cell membranes,6.83
Cc1ccc(N=Nc2c(N)nc(N)nc2Cl)cc1,PPO3,enzyme activity,inhibitor,,,5.23
CNc1nc(C#Cc2ccc(Cl)s2)nc2c1ncn2[C@H]1[C@H](O)[C@H](O)[C@]2(C(=O)O)C[C@H]12,OPRK1,cell-free assay,,,,< 5.00
CC(C)C(=O)Nc1ccc([N+](=O)[O-])c(C(F)(F)F)c1,"Hepatic sodium/bile acid cotransporter (SLC10A1, Homo sapiens, UniProt Q14973)",transporter uptake,inhibitor,,,3.95
CNC(=O)[C@@]12C[C@@H]1[C@@H](n1cnc3c(NC)nc(C#Cc4ccccc4Cl)nc31)[C@H](O)[C@@H]2O,OPRK1,cell-free assay,,,,< 5.00
Cn1cc(-c2ccncc2)c(-c2ccc(OCc3ccc4ccccc4n3)cc2)n1,"Vesicular acetylcholine transporter (SLC18A3, Homo sapiens, UniProt Q16572)",ligand displacement,,radioligand,,< 6.00
OCCCN1CC[C@@H]2C[C@H]1c1cc(-c3ccc(C(F)(F)F)cc3)ccc12,HRH4,ligand displacement,,radioligand,,5.26
CNC(=O)[C@@]12C[C@@H]1[C@@H](n1cnc3c(NCCCO)nc(C#Cc4ccc(Cl)s4)nc31)[C@H](O)[C@@H]2O,OPRK1,cell-free assay,,,,< 5.00
CCCn1nc(C(=O)N2CCCCC2)c2c1CCC(NCCCN1CCCC1=O)C2 (stereo not drawn),SIGMAR1,ligand displacement,,radioligand,,< 5.00
CNC(=O)[C@@]12C[C@@H]1[C@@H](n1cnc3c(NC)nc(C#Cc4ccc(Cl)s4)nc31)[C@H](O)[C@@H]2O,OPRK1,cell-free assay,,,,< 5.00
CC[C@H](C)[C@H](NC(=O)[C@H](CCC(=O)O)NC(=O)[C@H](CC(=O)O)NC(=O)CNC(=O)[C@H](CC(C)C)NC(=O)[C@H](CCCNC(=N)N)NC(=O)[C@H](CCCNC(=N)N)NC(=O)[C@H](CC(C)C)NC(=O)CNC(=O)[C@H](CCC(N)=O)NC(=O)[C@@H](NC(=O)[C@H](CCSC)NC(=O)[C@H](Cc1c[nH]c2ccccc12)NC(=O)[C@@H](NC(=O)[C@H](CCC(=O)O)NC(=O)[C@@H]1CCCN1C(=O)[C@H](CCCNC(=N)N)NC(C)=O)[C@@H](C)CC)[C@@H](C)O)C(=O)N[C@@H](CC(N)=O)C(=O)N[C@@H](C)C(=O)N[C@@H](Cc1ccc(O)cc1)C(=O)N[C@@H](Cc1ccc(O)cc1)C(=O)N[C@@H](C)C(=O)N[C@@H](CCCNC(=N)N)C(N)=O,"Bcl-2-like protein 1 (BCL2L1, Homo sapiens, UniProt Q07817)",ligand displacement,,FP,,5.62
CCCn1nc(C(=O)N2CCCCC2)c2c1CCC(NCCNC(=N)N)C2 (stereo not drawn),SIGMAR1,ligand displacement,,radioligand,,< 5.00
CNc1nc(C#Cc2ccc(Cl)s2)nc2c1ncn2[C@H]1[C@H](O)[C@H](O)[C@]2(C(=O)OC(C)C)C[C@H]12,OPRK1,cell-free assay,,,,< 5.00
N=C(N)N1CCC[C@H]1c1nc(-c2ccc(CCC3CCCCC3)c(C(F)(F)F)c2)no1,"Sphingosine kinase 1 (SPHK1, Homo sapiens, UniProt Q9NYA1)",enzyme activity,inhibitor,,,4.74
CNC(=O)[C@@]12C[C@@H]1[C@@H](n1cnc3c(NCc4cccc(Cl)c4)nc(C#Cc4ccc(F)cc4)nc31)[C@H](O)[C@@H]2O,OPRK1,cell-free assay,,,,< 5.00
CCCn1nc(C(=O)N2CCCCC2)c2c1CCC(N1CCN(Cc3ccc(C#N)cc3)CC1)C2 (stereo not drawn),SIGMAR1,ligand displacement,,radioligand,,< 5.00
